Reference: ChEMBL document CHEMBL1909630, “Azaxanthene based selective glucocorticoid receptor modulators: design, synthesis, and pharmacological evaluation of (S)-4-(5-(1-((1,3,4-thiadiazol-2-yl)amino)-2-methyl-1-oxopropan-2-yl)-5H-chromeno[2,3-b]pyridin-2-yl)-2-fluoro-N,N-dimethylbenzamide (BMS-776532) and its methylene homologue …” (J Med Chem, 2011)

How the values were obtained:
Glucocorticoid receptor [1] = molecular target: T1, Glucocorticoid receptor (Homo sapiens, UniProt P04150); assay: Displacement of GS-red from glucocorticoid receptor by fluorescence polarization assay
T1 sequence (P04150 whole entry): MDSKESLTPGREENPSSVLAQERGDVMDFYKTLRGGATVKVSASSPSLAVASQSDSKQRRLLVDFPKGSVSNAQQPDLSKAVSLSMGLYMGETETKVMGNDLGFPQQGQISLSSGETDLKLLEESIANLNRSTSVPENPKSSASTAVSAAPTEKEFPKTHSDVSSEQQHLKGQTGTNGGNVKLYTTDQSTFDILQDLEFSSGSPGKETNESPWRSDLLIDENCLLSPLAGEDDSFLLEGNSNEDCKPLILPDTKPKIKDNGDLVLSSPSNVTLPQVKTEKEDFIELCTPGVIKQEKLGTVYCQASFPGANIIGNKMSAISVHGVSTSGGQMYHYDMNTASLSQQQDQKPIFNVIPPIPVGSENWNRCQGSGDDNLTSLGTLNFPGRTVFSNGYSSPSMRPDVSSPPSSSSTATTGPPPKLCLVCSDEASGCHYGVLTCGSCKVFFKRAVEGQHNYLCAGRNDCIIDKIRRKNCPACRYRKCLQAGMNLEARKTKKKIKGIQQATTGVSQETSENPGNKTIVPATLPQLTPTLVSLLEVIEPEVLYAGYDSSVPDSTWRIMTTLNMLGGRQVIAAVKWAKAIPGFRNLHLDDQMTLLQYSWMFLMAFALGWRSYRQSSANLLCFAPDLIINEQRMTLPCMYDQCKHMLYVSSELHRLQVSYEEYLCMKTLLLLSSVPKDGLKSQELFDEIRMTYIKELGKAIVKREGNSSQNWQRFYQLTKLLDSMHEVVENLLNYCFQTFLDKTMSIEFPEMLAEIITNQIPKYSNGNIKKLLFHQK

Glucocorticoid receptor [2] = molecular target: T1, Glucocorticoid receptor; assay: Transrepression activity at glucocorticoid receptor alpha in phorbol myristate acetate-stimulated human A549 cells assessed as inhibition of AP1 response element by luciferase reporter gene assay; assay type: cell-based
Glucocorticoid receptor [3] = molecular target: T1, Glucocorticoid receptor; assay: Transrepression activity at glucocorticoid receptor alpha in IL-1beta-stimulated human A549 cells assessed as inhibition of NFkappaB-dependent E-selectin transcription by luciferase reporter gene assay; assay type: cell-based
Glucocorticoid receptor [4] = molecular target: T1, Glucocorticoid receptor; assay: Transactivation activity at GR-alpha in human NP1 Hela cells assessed as induction of GAL4-DBD after 20 hrs by luciferase reporter gene assay; assay type: cell-based
Glucocorticoid receptor [5] = molecular target: T1, Glucocorticoid receptor; assay: Transactivation activity at GR-alpha in human NP1 Hela cells assessed as inhibition of GAL4-DBD after 20 hrs by luciferase reporter gene assay; assay type: cell-based
Glucocorticoid receptor [6] = molecular target: T1, Glucocorticoid receptor; assay: Transactivation activity at glucocorticoid receptor alpha human 13D3/Huh7 cells assessed as induction of TAT activity after 4 hrs by spectrophotometry; assay type: cell-based, Huh-7
Blood [7] = assay: Antiinflammatory activity in human whole blood assessed as inhibition of LPS-induced TNFalpha production after overnight incubation by ELISA; assay type: functional, tissue-based
Method in brief: (§1)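 Whole blood from two donors per experiment was collected into ACD-A. Compounds were added and the blood was incubated about 20 h at 37 °C under 5% CO2. Blood was then stimulated for 5 h with LPS (final 100 ng/mL, for TNFα) or IL-1β (final 10 ng/mL, for IL-8). Plasma TNFα or IL-8 was measured by ELISA. Efficacy was expressed as % of dexamethasone, and values are means of at least two experiments.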

Blood [8] = assay: Antiinflammatory activity in human whole blood assessed as inhibition of IL-1beta-induced IL-8 production after overnight incubation by ELISA; assay type: functional, tissue-based; method in brief: as §1
Blood [9] = assay: Antiinflammatory activity in human whole blood assessed as inhibition of LPS-induced TNFalpha production after overnight incubation by ELISA relative to Dexamethasone; assay type: functional; method in brief: as §1

| SMILES | Ki (Glucocorticoid receptor [1]) | EC50 (Glucocorticoid receptor [2]) | EC50 (Glucocorticoid receptor [3]) | EC50 (Glucocorticoid receptor [4]) | EC50 (Glucocorticoid receptor [5]) | EC50 (Glucocorticoid receptor [6]) | EC50 (Blood [7]) | EC50 (Blood [8]) | Imax (Blood [9]) |
| --- | --- | --- | --- | --- | --- | --- | --- | --- | --- |
| CC(C)(C(=O)Nc1nncs1)[C@H]1c2ccccc2Oc2nc(-c3ccc(C(=O)N4CCOCC4)cc3)ccc21 | 2.6 nM | 12.4 nM | 6.3 nM | 39.2 nM | 28.6 nM | – | – | – | – |
| Cc1ccccc1-c1ccc2c(n1)Oc1ccccc1[C@@H]2C(C)(C)C(=O)Nc1nncs1 | 10.5 nM | 122 nM | > 5000 nM | > 10000 nM | 1560 nM | > 5000 nM | – | – | – |
| CC(=O)c1ccc(-c2ccc3c(n2)Oc2ccccc2[C@@H]3C(C)(C)C(=O)Nc2nncs2)cc1F | 6 nM | 42 nM | – | > 10000 nM | 134 nM | > 5000 nM | – | – | – |
| CNC(=O)c1ccc(-c2ccc3c(n2)Oc2ccccc2[C@@H]3C(C)(C)C(=O)Nc2nncs2)cc1 | 9.17 nM | 167 nM | 216 nM | > 10000 nM | 806 nM | > 5000 nM | – | – | – |
| Cc1cccc(-c2ccc3c(n2)Oc2ccccc2[C@@H]3C(C)(C)C(=O)Nc2nncs2)c1 | 24 nM | 654 nM | > 5000 nM | > 10000 nM | 1560 nM | > 5000 nM | – | – | – |
| CCN(C)C(=O)c1ccc(-c2ccc3c(n2)Oc2ccccc2[C@H]3C(C)(C)C(=O)Nc2nncs2)cc1Cl | 15.7 nM | 124 nM | 64.9 nM | 702 nM | 721 nM | 2400 nM | – | – | – |
| CC(C)(C(=O)Nc1nncs1)[C@H]1c2ccccc2Oc2nc(-c3ccc(C(=O)N4CCCCC4)cc3)ccc21 | 1.3 nM | 15.7 nM | 28.6 nM | 273 nM | 167 nM | > 5000 nM | – | – | – |
| Cc1ccc(-c2ccc3c(n2)Oc2ccccc2[C@@H]3C(C)(C)C(=O)Nc2nncs2)cc1 | 2.5 nM | 46.8 nM | 26.6 nM | 2210 nM | 260 nM | > 5000 nM | – | – | – |
| CC(=O)c1ccc(-c2ccc3c(n2)Oc2ccccc2[C@@H]3C(C)(C)C(=O)Nc2nncs2)cc1 | 2.9 nM | 6.2 nM | 10.2 nM | 75.4 nM | 31 nM | 1100 nM | – | – | – |
| C[C@@H]1C[C@H]2[C@@H]3CCC4=CC(=O)C=C[C@]4(C)[C@@]3(F)[C@@H](O)C[C@]2(C)[C@@]1(O)C(=O)CO [DEXAMETHASONE] | – | – | – | – | – | – | 6.9 nM | 5.1 nM | – |
| CN(C)C(=O)c1ccc(-c2ccc3c(c2)Oc2ccccc2C3C(C)(C)C(=O)Nc2nncs2)cc1 (racemic) | 8.6 nM | 77.9 nM | 74.9 nM | > 10000 nM | 610 nM | > 5000 nM | – | – | – |
| CCN(C)C(=O)c1ccc(-c2ccc3c(n2)Oc2ccccc2[C@H]3C(C)(C)C(=O)Nc2nncs2)cc1 | 0.67 nM | 17.4 nM | 7.8 nM | 32.4 nM | 36.7 nM | 740 nM | 78.5 nM | – | 100% |
| CC(C)(C(=O)Nc1nncs1)[C@H]1c2ccccc2Oc2nc(-c3ccc(C(=O)O)cc3)ccc21 | 15.4 nM | 544 nM | 1090 nM | > 10000 nM | > 5000 nM | – | – | – | – |
| COc1ccc(-c2ccc3c(n2)Oc2ccccc2[C@@H]3C(C)(C)C(=O)Nc2nncs2)cc1 | 1.2 nM | 28.3 nM | 21.3 nM | > 10000 nM | 105 nM | > 5000 nM | – | – | – |
| CC(C)(C(=O)Nc1nncs1)C1c2ccccc2Oc2ncccc21 (racemic) | 412 nM | – | – | – | – | – | – | – | – |
| CN(C)C(=O)c1ccc(-c2ccc3c(n2)Oc2ccccc2[C@H]3C(C)(C)C(=O)Nc2nncs2)cc1 | – | > 10000 nM | – | > 10000 nM | 1740 nM | > 5000 nM | – | – | – |
| CCS(=O)(=O)c1ccc(-c2ccc3c(n2)Oc2ccccc2[C@@H]3C(C)(C)C(=O)Nc2nncs2)cc1 | 4 nM | 28.6 nM | 22.8 nM | 206 nM | 196 nM | > 5000 nM | – | – | – |
| CC(C)(C(=O)Nc1nncs1)[C@@H]1c2ccccc2Oc2nc(-c3ccc(O)cc3)ccc21 | 5.7 nM | 90.8 nM | 108 nM | > 10000 nM | 201 nM | – | – | – | – |
| CN(C)C(=O)c1cnc(-c2ccc3c(c2)Oc2ccccc2C3C(C)(C)C(=O)Nc2nncs2)nc1 (racemic) | 4.2 nM | 183 nM | – | 596 nM | 592 nM | – | – | – | – |
| CN(C)C(=O)c1ccc(-c2ccc3c(c2)Oc2ccccc2C3C(C)(C)C(=O)Nc2nncs2)nc1 (racemic) | 4.1 nM | 58 nM | – | 382 nM | 162 nM | > 5000 nM | – | – | – |
| CC(C)(C(=O)Nc1nncs1)[C@H]1c2ccccc2Oc2nc(-c3ccccc3)ccc21 | – | > 1500 nM | – | > 10000 nM | 187 nM | > 5000 nM | – | – | – |
| CN(C)c1ccc(-c2ccc3c(n2)Oc2ccccc2[C@@H]3C(C)(C)C(=O)Nc2nncs2)cc1 | 3.8 nM | 13.6 nM | 20 nM | 926 nM | 242 nM | – | – | – | – |
| CC(C)(C(=O)Nc1nncs1)[C@H]1c2ccccc2Oc2nc(-c3ccc(C(N)=O)cc3)ccc21 | – | > 10000 nM | – | > 10000 nM | 202 nM | > 5000 nM | – | – | – |
| COc1ccc(-c2ccc3c(n2)Oc2ccccc2[C@H]3C(C)(C)C(=O)Nc2nncs2)cc1 | 49.5 nM | > 10000 nM | 355 nM | > 10000 nM | 4360 nM | > 5000 nM | – | – | – |
| CCc1ccc(-c2ccc3c(n2)Oc2ccccc2[C@H]3C(C)(C)C(=O)Nc2nncs2)cc1 | 1 nM | 17.7 nM | 8.3 nM | 108 nM | 27 nM | 732 nM | – | – | – |
